Columns and labels:
[1] = Cmax in cynomolgus monkey at 1 mg/kg, po administered as cassette dose by LC-MS/MS analysis; assay type: ADME, organism-based, Macaca fascicularis; parameters: route oral, dose 1 mg/kg; settings: in vivo
In short: (§1)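 Cassette oral dosing, 1.0 mg/kg as a suspension in 0.5% methylcellulose, to fed cynomolgus monkeys. Plasma was obtained from blood, deproteinized with ice-cold acetonitrile containing internal standard, and measured by LC/MS/MS against a calibration curve using analyte/IS peak-area ratios. Values are means of three determinations.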

[2] = target: T1, Chemerin-like receptor 1 (Homo sapiens, UniProt Q99788); assay: Inhibition of chemR23 in human CAL1 cells assessed as inhibition of chemerin-induced intracellular calcium ion concentration preincubated for 45 mins followed by human chemerin addition by FDSS6000 analysis; assay type: functional, cell-based
T1 sequence (Q99788 whole entry): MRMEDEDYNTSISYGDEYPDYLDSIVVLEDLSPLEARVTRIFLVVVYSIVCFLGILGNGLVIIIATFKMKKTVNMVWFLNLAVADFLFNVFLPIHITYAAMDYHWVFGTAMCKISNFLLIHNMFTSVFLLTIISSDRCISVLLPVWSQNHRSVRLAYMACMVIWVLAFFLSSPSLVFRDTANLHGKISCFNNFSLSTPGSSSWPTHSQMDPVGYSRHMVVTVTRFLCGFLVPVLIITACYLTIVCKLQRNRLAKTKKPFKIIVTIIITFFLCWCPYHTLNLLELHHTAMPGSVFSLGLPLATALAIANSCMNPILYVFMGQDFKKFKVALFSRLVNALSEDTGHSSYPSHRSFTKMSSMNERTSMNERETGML

[3] = Oral bioavailability in cynomolgus monkey at 1 mg/kg and 0.1 mg/kg, iv administered as cassette dose by LC-MS/MS analysis; assay type: ADME, organism-based, Macaca fascicularis; settings: in vivo
In short: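 Plasma was deproteinized with ice-cold acetonitrile containing internal standard and quantified by LC/MS/MS against a calibration curve from analyte/IS peak-area ratios. Values are means of three determinations.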

[4] = Fraction unbound in cynomolgus monkey plasma at 1 mg/kg, po administered as cassette dose incubated for 16 to 24 hrs by equilibrium dialysis based LC-MS analysis; assay type: ADME, organism-based, Macaca fascicularis; settings: in vivo, time 16-24 hrs
In short: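 Monkey plasma diluted with PBS and spiked with compound at 1 µM (final DMSO 0.05% v/v) was equilibrium-dialysed against PBS (membrane MWCO 12000–14000) for 16–24 h at 37 °C in a CO2 incubator. Both sides were deproteinized with acetonitrile containing IS and analysed by LC-MS/MS. Undiluted fu,p was calculated from the diluted value using the dilution factor.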

[5] = Half-life in cynomolgus monkey at 1 mg/kg, po administered as cassette dose by LC-MS/MS analysis; assay type: ADME, organism-based, Macaca fascicularis; settings: in vivo; in short: as §1
[6] = AUC (0 to infinity) in cynomolgus monkey at 1 mg/kg, po administered as cassette dose by LC-MS/MS analysis; assay type: ADME, organism-based, Macaca fascicularis; parameters: time infinity, route oral, dose 1 mg/kg; settings: in vivo; in short: as §1
[7] = MRT in cynomolgus monkey at 10 mg/kg, po by LC-MS/MS; assay type: ADME, organism-based, Macaca fascicularis; settings: in vivo
In short: (§2)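 Single-compound oral dosing, 10 mg/kg as a suspension in 0.5% methylcellulose, to fed cynomolgus monkeys. Plasma was deproteinized with ice-cold acetonitrile plus internal standard and quantified by LC/MS/MS from analyte/IS peak-area ratios on a calibration curve. Values are means of three determinations.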

[8] = Induction of chemR23 internalization on pDCs of cynomolgus monkey assessed as chemR23 expression relative to pre-dose at 50 mg/kg, po measured at 8 hrs of administration by flow cytometric analysis
[9] = Induction of chemR23 internalization on pDCs of cynomolgus monkey assessed as chemR23 expression relative to pre-dose at 50 mg/kg, po measured at 4 hrs of administration by flow cytometric analysis
[10] = Cmax in cynomolgus monkey at 10 mg/kg, po by LC-MS/MS analysis; assay type: ADME, organism-based, Macaca fascicularis; parameters: route oral, dose 10 mg/kg; settings: in vivo; in short: as §2
[11] = species on record: Macaca fascicularis; assay: Induction of chemR23 internalization in whole blood of cynomolgus monkey assessed as internalization rate at 30 uM by flow cytometric analysis relative to control; assay type: tissue-based
[12] = Half-life in cynomolgus monkey at 10 mg/kg, po by LC-MS/MS analysis; assay type: ADME, organism-based, Macaca fascicularis; settings: in vivo; in short: as §2
[13] = Induction of chemR23 internalization on pDCs of cynomolgus monkey assessed as chemR23 expression relative to pre-dose at 50 mg/kg, po measured at 2 hrs of administration by flow cytometric analysis
[14] = AUC (0 to infinity) in cynomolgus monkey at 10 mg/kg, po by LC-MS/MS analysis; assay type: ADME, organism-based, Macaca fascicularis; parameters: time infinity, route oral, dose 10 mg/kg; settings: in vivo; in short: as §2
[15] = Plasma concentration in cynomolgus monkey at 50 mg/kg, po measured at 4 hrs of administration; assay type: ADME, organism-based, Macaca fascicularis
In short: (§3)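 Cynomolgus monkeys received 50 mg/kg orally as a suspension in 0.5% methylcellulose. Plasma concentrations were measured at 2, 4 and 8 h post-dose, and each animal was reported individually.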

[16] = Plasma concentration in cynomolgus monkey at 50 mg/kg, po measured at 8 hrs of administration; assay type: ADME, organism-based, Macaca fascicularis; in short: as §3
[17] = Ratio of fraction unbound in cynomolgus monkey plasma at 10 mg/kg to IC50 of inhibition of chemR23 in human CAL1 cells; assay type: organism-based; settings: in vivo
[18] = species on record: Macaca fascicularis; assay: Induction of chemR23 internalization in whole blood of cynomolgus monkey assessed as internalization rate at 100 uM by flow cytometric analysis relative to control; assay type: tissue-based
[19] = Plasma concentration in cynomolgus monkey at 50 mg/kg, po measured at 2 hrs of administration; assay type: ADME, organism-based, Macaca fascicularis; in short: as §3
[20] = Induction of chemR23 internalization on pDCs of cynomolgus monkey assessed as internalization rate at 50 mg/kg, po measured after 4 hrs of administration by flow cytometric analysis relative to control; assay type: functional, Macaca fascicularis
In short: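 Cynomolgus monkeys received 50 mg/kg orally as a suspension in 0.5% methylcellulose. Blood was drawn before dosing and at 2, 4 and 8 h. pDCs (HLA-DR+CD123+) were stained for ChemR23 and read by flow cytometry as GeoMFI. Internalization was expressed as expression at each time relative to pre-dose. Each animal was reported individually.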

[21] = Drug concentration in cynomolgus monkey at 10 mg/kg, po by LC-MS/MS analysis measured upto 8 hrs; assay type: ADME, organism-based, Macaca fascicularis; settings: in vivo, read-out: Ct; in short: as §2

Cmax [1] [ng/mL] | IC50 [2] [nM] | Fu [4] | half-life [5] [h] | AUC(0-inf) [6] [ng·h/mL] | SMILES | further results
9.68 | 24 | 0.112 fraction (unitless) | 1.6 | 20 | CCCCN(c1nc2c(CO)cccc2o1)[C@H](C)c1ccc(-c2ccccc2-c2nnn[nH]2)cc1 | bioavailability [3]: 0.8%
26.5 | 14 | 0.0203 fraction (unitless) | 4.7 | 73.8 | CCCCN(c1nc2c(NS(C)(=O)=O)cccc2o1)[C@H](C)c1ccc(-c2ccccc2-c2nnn[nH]2)cc1 | 
 | > 1000 |  |  |  | CCCCN(c1nc2c(-c3cccnc3)cccc2o1)[C@H](C)c1ccc(-c2ccccc2-c2nnn[nH]2)cc1 | 
 | 130 |  |  |  | CCCCN(c1nc2c(-c3cccn3C)cccc2o1)[C@H](C)c1ccc(-c2ccccc2-c2nnn[nH]2)cc1 | 
 | > 3000 |  |  |  | CCCCN(c1nc2ccccc2o1)[C@H](C)c1ccc(-c2ccc(Cl)cc2-c2nnn[nH]2)cc1 | 
22.6 | 14 | 0.103 fraction (unitless) | 2.7 | 22.2 | CCCCN(c1nc2c(C(=O)NS(C)(=O)=O)cccc2o1)[C@H](C)c1ccc(-c2ccccc2-c2nnn[nH]2)cc1 | 
 | 3000 |  |  |  | CCCCN(c1nc2ccccc2o1)[C@H](C)c1ccc(-c2ccc(OC)cc2-c2nnn[nH]2)cc1 | 
3830 | 11 | 0.00851 fraction (unitless) | 2.6 | 11600 | C[C@H](c1ccc(-c2ccccc2-c2nc(=O)o[nH]2)cc1)N(CC1CC1)c1nc2c(C(=O)O)cccc2o1 | bioavailability [3]: 60%
79.9 |  | 0.299 fraction (unitless) | 3.9 | 152 | CCCCN(c1nc2c(-c3nccn3C)cccc2o1)[C@H](C)c1ccc(-c2ccccc2-c2nnn[nH]2)cc1 | bioavailability [3]: 7.5%
1490 | 2.3 | 0.00977 fraction (unitless) | 4.1 | 4410 | C[C@H](c1ccc(-c2cc(F)ccc2-c2nc(=O)o[nH]2)cc1)N(CC1CC1)c1nc2c(C(=O)O)cccc2o1 | bioavailability [3]: 82%
1490 | 3.2 | 0.023 fraction (unitless) | 2.8 | 4830 | Cc1ccc(-c2nc(=O)o[nH]2)c(-c2ccc([C@@H](C)N(CC3CC3)c3nc4c(C(=O)O)cccc4o3)cc2)c1 | MRT [7]: 2.9 h; ChemR23 expression [8]: 44%; ChemR23 expression [9]: 10%; Cmax [10]: 6950 ng/mL; Activity [11]: 53%; half-life [12]: 1 h; ChemR23 expression [13]: 30%; AUC(0-inf) [14]: 22200 ng·h/mL; concentration at 4 h [15]: 204 µM; concentration at 8 h [16]: 30.4 µM; Ratio [17]: 1; Activity [18]: 82%; concentration at 2 h [19]: 178 µM; bioavailability [3]: 58%; Activity [20]: 74%; concentration at 8 h [21]: 206 ng/mL
115 | 17 | 0.0285 fraction (unitless) | 3.7 | 429 | CCCCN(c1nc2c(C(=O)O)cccc2o1)[C@H](C)c1ccc(-c2ccccc2-c2nnn[nH]2)cc1 | bioavailability [3]: 8.2%
 | > 3000 |  |  |  | CCCCN(c1nc2ccccc2o1)[C@H](C)c1ccc(-c2ccc(C(F)(F)F)cc2-c2nnn[nH]2)cc1 | 
 | 75 |  |  |  | CCCCN(c1nc2ccccc2o1)[C@H](C)c1ccc(-c2cc(F)ccc2-c2nnn[nH]2)cc1 | 
12.8 |  | 0.0713 fraction (unitless) | 3.2 | 44.3 | CCCCN(c1nc2ccccc2o1)[C@H](C)c1ccc(-c2ccccc2-c2nnn[nH]2)cc1 | bioavailability [3]: 1.8%
 | 300 |  |  |  | CCCCN(c1nc2c(-c3ccncc3)cccc2o1)[C@H](C)c1ccc(-c2ccccc2-c2nnn[nH]2)cc1 | 

Cmax [1] [ng/mL] | IC50 [2] [nM] | Fu [4] | half-life [5] [h] | AUC(0-inf) [6] [ng·h/mL] | SMILES | further results
27.5 | 13 | 0.411 fraction (unitless) | 3.2 | 104 | CCCCN(c1nc2c(C(=O)N(C)C)cccc2o1)[C@H](C)c1ccc(-c2ccccc2-c2nnn[nH]2)cc1 | bioavailability [3]: 6.7%
13.2 | 22 | 0.102 fraction (unitless) | 2.2 | 41.6 | CCCCN(c1nc2c(NC(C)=O)cccc2o1)[C@H](C)c1ccc(-c2ccccc2-c2nnn[nH]2)cc1 | 
 | 2100 |  |  |  | CCCCN(c1nc2ccccc2o1)[C@H](C)c1ccc(-c2ccc(C)cc2-c2nnn[nH]2)cc1 | 
9.74 |  | 0.0975 fraction (unitless) | 1.3 | 25.7 | CCCCN(c1nc2c(C(=O)NC)cccc2o1)[C@H](C)c1ccc(-c2ccccc2-c2nnn[nH]2)cc1 | 
 | 210 |  |  |  | CCCCN(c1nc2ccccc2o1)[C@H](C)c1ccc(-c2c(C)cccc2-c2nnn[nH]2)cc1 | 
 | 53 |  |  |  | CCCCN(c1nc2ccccc2o1)[C@H](C)c1ccc(-c2cc(C)ccc2-c2nnn[nH]2)cc1 | 
 | 65 |  |  |  | CCCCN(c1nc2ccccc2o1)[C@H](C)c1ccc(-c2cc(Cl)ccc2-c2nnn[nH]2)cc1 | 
361 | 1.2 | 0.0135 fraction (unitless) | 2 | 1040 | CCCCN(c1nc2c(C(=O)O)cccc2o1)[C@H](C)c1ccc(-c2cc(Cl)ccc2-c2nc(=O)o[nH]2)cc1 | MRT [7]: 4.1 h; Cmax [10]: 2110 ng/mL; half-life [12]: 2 h; AUC(0-inf) [14]: 7090 ng·h/mL; Ratio [17]: 0.5; bioavailability [3]: 42%
610 | 2.7 | 0.00736 fraction (unitless) | 2.2 | 1630 | CCCCN(c1nc2c(C(=O)O)cccc2o1)[C@H](C)c1ccc(-c2cc(F)ccc2-c2nc(=O)o[nH]2)cc1 | 
 | 29 |  |  |  | CCCCN(c1nc2c(COC)cccc2o1)[C@H](C)c1ccc(-c2ccccc2-c2nnn[nH]2)cc1 | 
 | 330 |  |  |  | CCCCN(c1nc2c(-n3cccn3)cccc2o1)[C@H](C)c1ccc(-c2ccccc2-c2nnn[nH]2)cc1 | 
518 |  | 0.0108 fraction (unitless) | 0.8 | 1300 | C[C@H](c1ccc(-c2cc(Cl)ccc2-c2nc(=O)o[nH]2)cc1)N(CC1CC1)c1nc2c(C(=O)O)cccc2o1 | 
 | 1320 |  |  |  | CCCCN(c1nc2ccccc2o1)[C@H](C)c1ccc(-c2cc(C(F)(F)F)ccc2-c2nnn[nH]2)cc1 | 
64 |  | 0.129 fraction (unitless) | 5.9 | 248 | CCCCN(c1nc2c(-c3ccccn3)cccc2o1)[C@H](C)c1ccc(-c2ccccc2-c2nnn[nH]2)cc1 | 
 | 160 |  |  |  | CCCCN(c1nc2ccccc2o1)[C@H](C)c1ccc(-c2c(F)cccc2-c2nnn[nH]2)cc1 | 

Source: ChEMBL document CHEMBL4725330, “The design, synthesis and evaluation of 2-aminobenzoxazole analogues as potent and orally efficacious ChemR23 inhibitors” (Bioorg Med Chem, 2020)
